This is an account of results in publication PMC8612216 (Proceedings of the National Academy of Sciences of the …, 2021).

The target in assay [1] is T1, NFR5 ectodomain (Lotus japonicus, UniProt Q70KR1).
T1 sequence (Q70KR1 29-242): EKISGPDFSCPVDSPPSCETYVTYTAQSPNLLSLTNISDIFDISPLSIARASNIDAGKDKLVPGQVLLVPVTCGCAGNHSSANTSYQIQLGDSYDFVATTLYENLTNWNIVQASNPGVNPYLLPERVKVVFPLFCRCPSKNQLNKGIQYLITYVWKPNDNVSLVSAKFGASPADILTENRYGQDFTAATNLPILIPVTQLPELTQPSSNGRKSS
Put plainly: BLI binding of NFR5 ectodomain. The settings on record: analyte 100 to 1.56 µM. Background: In BLI a coated tip is dipped into the sample, and binding shifts an interference pattern.

The target in assay [2] is T2, engineered LYS11 (ENG-LYS11) (Lotus japonicus, UniProt D3KTZ8).
T2 sequence (D3KTZ8 28-247): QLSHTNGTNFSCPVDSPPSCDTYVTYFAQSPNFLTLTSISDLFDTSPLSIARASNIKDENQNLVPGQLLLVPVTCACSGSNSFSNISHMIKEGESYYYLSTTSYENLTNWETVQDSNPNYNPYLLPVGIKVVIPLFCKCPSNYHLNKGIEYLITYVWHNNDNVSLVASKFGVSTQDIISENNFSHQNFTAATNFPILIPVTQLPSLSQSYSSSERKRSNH
Put plainly: BLI binding of engineered LYS11 ectodomain. The settings on record: ENG-LYS11, analyte 100 to 1.56 µM.

The target in assay [3] is T3, CERK1 (Arabidopsis thaliana, UniProt A8R7E6).
T3 sequence (A8R7E6 24-232 limits assumed): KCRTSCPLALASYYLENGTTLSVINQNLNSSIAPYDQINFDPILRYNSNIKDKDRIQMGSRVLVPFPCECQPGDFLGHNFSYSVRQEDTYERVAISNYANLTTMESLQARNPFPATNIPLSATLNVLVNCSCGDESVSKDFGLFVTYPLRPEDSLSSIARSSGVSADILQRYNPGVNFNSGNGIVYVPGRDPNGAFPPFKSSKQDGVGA
Briefly: BLI kinetics of CERK1 ectodomain binding to chitin fragment.

For assay [4], the target named is T4, NFP (Medicago truncatula, UniProt Q0GXS4).
T4 sequence (Q0GXS4 28-246): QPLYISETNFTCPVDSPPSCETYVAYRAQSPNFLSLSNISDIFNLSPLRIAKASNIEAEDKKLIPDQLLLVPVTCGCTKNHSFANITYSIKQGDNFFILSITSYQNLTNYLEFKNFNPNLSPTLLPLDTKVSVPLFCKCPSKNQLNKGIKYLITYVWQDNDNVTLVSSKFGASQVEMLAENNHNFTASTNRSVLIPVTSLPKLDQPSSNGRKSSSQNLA
Put plainly: MST steady-state binding to fluorescently labeled NFP. The settings on record: ligand 0.6 to 20,000 nM, NFP 12.5 to 50 nM. Put shortly: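 Microscale thermophoresis using NHS blue dye-labelled NFP ectodomain (insect cell-expressed) held at a constant 12.5–50 nM. Ligands were S. meliloti succinoglycan (EPS-I) and maltodextrin, each titrated from 0.6 to 20,000 nM. Steady-state binding signal was recorded.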

On to `N[C@H]1[C@H](O[C@H]2[C@H](O)[C@@H](N)[C@H](O[C@H]3[C@H](O)[C@@H](N)[C@H](O[C@H]4[C@H](O)[C@@H](N)[C@H](O[C@H]5[C@H](O)[C@@H](N)C(O)O[C@@H]5CO)O[C@@H]4CO)O[C@@H]3CO)O[C@@H]2CO)O[C@H](CO)[C@@H](O)[C@@H]1O` (some centres unmarked) [CO5, chitopentaose], for which the values for the Kd result in assay [1] and in assay [2] were “does not bind” and “completely lost the ability to bind”, respectively. In addition, in assay [3], the binding kinetics entry is “fast association and dissociation rates”. Turning to S. meliloti succinoglycan [EPS-I], the “binding to NFP” value in assay [4] is recorded as “unable to bind”. The same measure, in the same setting: under maltodextrin stands “unable to bind”.
